The target of test [1] is T1, Adrenergic receptor alpha-1 (Homo sapiens, UniProt P35348+P25100+P35368).
T1 sequence (P35348 whole entry): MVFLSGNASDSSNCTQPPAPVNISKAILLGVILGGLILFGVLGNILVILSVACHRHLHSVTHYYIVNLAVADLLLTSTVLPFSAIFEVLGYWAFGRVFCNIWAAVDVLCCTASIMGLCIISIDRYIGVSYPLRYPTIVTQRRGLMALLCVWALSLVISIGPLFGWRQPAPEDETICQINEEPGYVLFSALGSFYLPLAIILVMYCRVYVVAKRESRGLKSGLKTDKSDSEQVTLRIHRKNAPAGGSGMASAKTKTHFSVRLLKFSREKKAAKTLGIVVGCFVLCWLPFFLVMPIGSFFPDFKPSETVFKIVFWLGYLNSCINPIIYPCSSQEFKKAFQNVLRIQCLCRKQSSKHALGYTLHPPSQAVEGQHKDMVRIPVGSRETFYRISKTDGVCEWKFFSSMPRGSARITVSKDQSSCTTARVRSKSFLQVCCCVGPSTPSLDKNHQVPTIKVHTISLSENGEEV
T1 sequence (P25100 whole entry): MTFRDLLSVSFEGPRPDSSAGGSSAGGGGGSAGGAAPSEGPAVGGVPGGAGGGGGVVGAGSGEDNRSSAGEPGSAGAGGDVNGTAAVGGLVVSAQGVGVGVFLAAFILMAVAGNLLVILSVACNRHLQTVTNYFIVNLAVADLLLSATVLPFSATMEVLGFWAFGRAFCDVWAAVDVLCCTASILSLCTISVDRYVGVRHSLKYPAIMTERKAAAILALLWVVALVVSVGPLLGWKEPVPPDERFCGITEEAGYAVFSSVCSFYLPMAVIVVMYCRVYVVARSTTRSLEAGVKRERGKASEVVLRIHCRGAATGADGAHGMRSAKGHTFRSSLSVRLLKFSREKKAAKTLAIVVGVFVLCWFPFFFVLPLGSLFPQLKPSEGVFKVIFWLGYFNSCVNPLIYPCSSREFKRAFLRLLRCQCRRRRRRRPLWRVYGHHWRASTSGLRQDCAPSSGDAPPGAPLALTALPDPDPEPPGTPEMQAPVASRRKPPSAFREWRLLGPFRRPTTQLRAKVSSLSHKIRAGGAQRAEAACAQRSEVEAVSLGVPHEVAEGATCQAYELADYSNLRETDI
T1 sequence (P35368 whole entry): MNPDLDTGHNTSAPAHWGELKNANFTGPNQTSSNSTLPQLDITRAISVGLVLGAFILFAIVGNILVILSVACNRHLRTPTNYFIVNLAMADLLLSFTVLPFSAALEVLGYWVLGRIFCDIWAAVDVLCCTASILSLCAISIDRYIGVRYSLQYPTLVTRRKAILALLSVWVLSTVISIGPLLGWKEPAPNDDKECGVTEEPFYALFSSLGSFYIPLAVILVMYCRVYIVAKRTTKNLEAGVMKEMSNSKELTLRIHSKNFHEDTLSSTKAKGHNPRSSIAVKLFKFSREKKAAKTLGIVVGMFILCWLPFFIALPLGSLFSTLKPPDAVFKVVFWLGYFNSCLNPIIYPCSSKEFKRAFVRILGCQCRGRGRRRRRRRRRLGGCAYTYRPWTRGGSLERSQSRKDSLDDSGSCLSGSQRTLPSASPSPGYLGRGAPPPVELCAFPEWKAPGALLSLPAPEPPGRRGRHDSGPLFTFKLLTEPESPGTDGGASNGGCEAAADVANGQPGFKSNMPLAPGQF
The test can be described thus: Binding affinity to adrenergic alpha-1 receptor. Type of test: protein assay.

In test [2] the target is T2, 5-hydroxytryptamine receptor 1A (Homo sapiens, UniProt P08908).
T2 sequence (P08908 whole entry): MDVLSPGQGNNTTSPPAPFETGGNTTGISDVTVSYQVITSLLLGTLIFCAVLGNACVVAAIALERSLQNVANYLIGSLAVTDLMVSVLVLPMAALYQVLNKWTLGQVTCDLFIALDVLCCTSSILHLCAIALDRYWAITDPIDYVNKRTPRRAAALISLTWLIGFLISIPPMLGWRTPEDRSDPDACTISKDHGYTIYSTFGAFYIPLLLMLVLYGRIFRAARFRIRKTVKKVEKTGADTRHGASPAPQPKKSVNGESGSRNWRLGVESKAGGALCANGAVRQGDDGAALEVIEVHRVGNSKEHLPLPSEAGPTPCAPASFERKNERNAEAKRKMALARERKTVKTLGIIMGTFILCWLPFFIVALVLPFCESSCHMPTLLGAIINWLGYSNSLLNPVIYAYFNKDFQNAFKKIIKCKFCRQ
Briefly: Binding affinity to 5HT1A.

Test [3] is filed under the species Homo sapiens. Briefly: Selectivity for 5HT1A over adrenergic alpha-1 receptor. In outline:
(§1)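 Selectivity is the ratio of Ki at 5-HT1A, D1 or D2 to Ki at α1. Ki values are means (±SD) of three separate experiments.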

Test [4] has as its target D(1A) dopamine receptor (Homo sapiens, UniProt P21728). The test can be described thus: Binding affinity to dopamine D1 receptor.
Test [5] concerns the target D(2) dopamine receptor (Homo sapiens, UniProt P14416). The test can be described thus: Binding affinity to dopamine D2 receptor.
Test [6] is filed under the species Homo sapiens. The test can be described thus: Selectivity for dopamine D1 over adrenergic alpha-1 receptor. In outline: as §1
Test [7] is described as follows: Selectivity for dopamine D2 over adrenergic alpha-1 receptor. The procedure, abridged: as §1

Sequence of D(1A) dopamine receptor (P21728 whole entry): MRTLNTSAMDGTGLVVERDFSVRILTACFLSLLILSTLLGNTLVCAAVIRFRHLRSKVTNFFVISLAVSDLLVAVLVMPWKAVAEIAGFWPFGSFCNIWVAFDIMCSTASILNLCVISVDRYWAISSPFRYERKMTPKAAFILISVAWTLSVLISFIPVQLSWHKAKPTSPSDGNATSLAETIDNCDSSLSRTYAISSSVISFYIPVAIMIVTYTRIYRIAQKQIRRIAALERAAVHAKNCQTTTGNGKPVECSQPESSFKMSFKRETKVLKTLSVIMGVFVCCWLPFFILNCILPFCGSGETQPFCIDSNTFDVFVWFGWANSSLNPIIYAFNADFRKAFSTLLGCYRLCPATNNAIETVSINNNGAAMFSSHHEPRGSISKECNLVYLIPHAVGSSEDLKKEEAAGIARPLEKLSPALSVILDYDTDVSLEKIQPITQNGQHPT
Sequence of D(2) dopamine receptor (P14416 whole entry): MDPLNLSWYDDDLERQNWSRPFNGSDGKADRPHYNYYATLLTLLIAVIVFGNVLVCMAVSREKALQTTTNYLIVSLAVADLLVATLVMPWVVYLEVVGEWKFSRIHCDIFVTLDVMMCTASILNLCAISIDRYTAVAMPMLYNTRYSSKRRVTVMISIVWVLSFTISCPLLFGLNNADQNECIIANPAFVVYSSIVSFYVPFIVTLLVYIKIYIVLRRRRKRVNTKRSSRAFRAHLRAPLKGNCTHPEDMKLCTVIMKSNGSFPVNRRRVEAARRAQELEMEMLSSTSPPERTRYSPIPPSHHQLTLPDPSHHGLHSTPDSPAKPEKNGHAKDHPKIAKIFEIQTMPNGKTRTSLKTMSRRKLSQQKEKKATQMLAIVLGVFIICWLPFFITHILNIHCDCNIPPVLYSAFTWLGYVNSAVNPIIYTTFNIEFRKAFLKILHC

The term Ki denotes a dissociation constant, usually derived from enzyme kinetics or from competition with a known ligand. High values mean a looser hold on the target, low ones a stronger hold on the target. On to `COc1ccccc1-c1cc2c(=O)n(CCN3CCN(c4ccccc4OC)CC3)c(=O)[nH]c2[nH]1`, for which the results for the Ki in test [1] and in test [2] were 1.63 nM and 157 nM, respectively. For the same compound, in test [3], the Ratio Ki was 97.

On to `COc1ccccc1N1CCN(CCn2c(=O)[nH]c3[nH]c(-c4ccc(Cl)cc4)cc3c2=O)CC1`, for which the Ki in test [1] stood at 4.08 nM; in test [2], 401 nM. Besides, in test [3], the Ratio Ki is 98.

As for `COc1ccccc1N1CCN(CCn2c(=O)[nH]c3[nH]c(-c4ccccc4)cc3c2=O)CC1`, the Ki in test [1] was determined as 1.99 nM; in test [2], 122 nM. Besides, the Ratio Ki in test [3] was 61.

Turning to `COc1ccccc1-c1cc2c(=O)n(CCN3CCN(c4ccccc4Cl)CC3)c(=O)[nH]c2[nH]1`, the inhibition constant Ki in test [1] is 3.32 nM; in test [2] it was 1030 nM; in test [4], 8550 nM; in test [5], 363 nM. The results for the Ratio Ki in test [3], in test [6] and in test [7] were 310, more than 2500 and 109, respectively.

As for `COc1ccccc1N1CCN(CCn2c(=O)[nH]c3[nH]c(-c4ccccc4Cl)cc3c2=O)CC1`, the Ki turned out to be 2.18 nM in test [1] and 19.1 nM in test [2]. In addition, the Ratio Ki in test [3] worked out at 8.8.

Take `O=c1[nH]c2[nH]c(-c3ccccc3Cl)cc2c(=O)n1CCN1CCN(c2ccccc2Cl)CC1`: the Ki in test [1] stood at 6.28 nM; in test [2] it was 64.9 nM; in test [4] it was 567 nM; in test [5] it was 356 nM. Moreover, the Ratio Ki is 10 in test [3], 90 in test [6] and 57 in test [7].

With `COc1ccccc1N1CCN(CCn2c(=O)[nH]c3[nH]c(-c4ccccc4C)cc3c2=O)CC1`, the results for the inhibition constant (Ki) in test [1] and in test [2] were 1.19 nM and 295 nM, respectively. The Ratio Ki in test [3] came to 248.

For the compound `O=c1[nH]c2[nH]c(-c3ccccc3)cc2c(=O)n1CCN1CCN(c2ccccc2Cl)CC1`, the inhibition constant Ki was 4.71 nM in test [1], 1540 nM in test [2], 516 nM in test [4] and 137 nM in test [5]. The results for the Ratio Ki in test [3], in test [6] and in test [7] were 327, 110 and 29, respectively.

For `COc1ccc(-c2cc3c(=O)n(CCN4CCN(c5ccccc5OC)CC4)c(=O)[nH]c3[nH]2)cc1`, the Ki in test [1] is 5.47 nM; in test [2] it was 113 nM. The Ratio Ki in test [3] was determined as 21.

For `Cc1ccccc1-c1cc2c(=O)n(CCN3CCN(c4ccccc4Cl)CC3)c(=O)[nH]c2[nH]1`, the Ki in test [1] is 2.8 nM; in test [2], 1450 nM; in test [4] it was 1040 nM; in test [5], 627 nM. In addition, the results for the Ratio Ki in test [3], in test [6] and in test [7] were 518, 371 and 224, respectively.

As for `COc1ccccc1N1CCN(CCn2c(=O)[nH]c3[nH]c(-c4ccc(C)cc4)cc3c2=O)CC1`, the Ki in test [1] was 4.97 nM; in test [2] it was 333 nM. Also, the Ratio Ki in test [3] was 67.

(Values after ChEMBL document CHEMBL1148546, “3-Arylpiperazinylethyl-1H-pyrrolo[2,3-d]pyrimidine-2,4(3H,7H)-dione derivatives as novel, high-affinity and selective alpha(1)-adrenoceptor ligands” (Bioorg Med Chem Lett, 2006).)
